In brackets after ≈: the same amount, converted by molar mass.
Tests used:
[1] = test system: Candida albicans; assay: Antifungal activity against fluconazole resistant Candida albicans 167-1 by CLSI protocol based broth microdilution method; type: functional
Method in brief: (§1)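 Broth microdilution per CLSI M27-A3 against clinical C. albicans isolates. Strains sub-cultured at least twice on Tryptone Soya Agar, 37 °C, 48 h. Compounds dissolved in DMSO at 2000 μg mL–1 stock. Fluconazole positive control, plus culture, media and vehicle controls. Run in duplicate; MIC in μg mL–1.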

[2] = test system: Candida albicans; assay: Antifungal activity against fluconazole resistant Candida albicans 167-1 in presence of fluconazole by CLSI protocol based broth microdilution method; type: functional
Method in brief: (§2)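 Checkerboard-style combination with fluconazole at a 1 : 1 ratio, over concentrations 2–4 fold below each agent's MIC alone, by CLSI broth microdilution. Fractional inhibitory concentration index calculated and interpreted as synergy (<0.5), additive (0.5–1), indifferent or antagonistic.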

[3] = test system: Candida albicans; assay: Antifungal activity against fluconazole resistant Candida albicans 167-2 by CLSI protocol based broth microdilution method; type: functional; method in brief: as §1
[4] = test system: Candida albicans; assay: Inhibition of ABC efflux pumps in fluconazole susceptible Candida albicans 003gr assessed as reduction in energy-dependent rhodamine 6G efflux in presence of 0.1 M glucose after 25 mins […] relative to control
[5] = test system: Candida albicans; assay: Antifungal activity against fluconazole susceptible Candida albicans 003gr by CLSI protocol based broth microdilution method; type: functional
Method in brief: (§3)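 Clinical isolates and control strain subcultured at least twice on TSA, 37 °C, 48 h. MICs by CLSI M27-A3 broth microdilution; compounds dissolved in DMSO to 2000 μg mL–1 stock. Fluconazole positive control, culture, media and DMSO vehicle controls in each run. Duplicate experiments; MIC in μg mL–1.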

[6] = test system: Candida albicans; assay: Antifungal activity against fluconazole susceptible Candida albicans 003gr in presence of fluconazole by CLSI protocol based broth microdilution method; type: functional
[7] = test system: Candida albicans; assay: Antifungal activity against fluconazole susceptible Candida albicans 0072gr by CLSI protocol based broth microdilution method; type: functional; method in brief: as §3
[8] = test system: Candida albicans; assay: Antifungal activity against Candida albicans ATCC 90028 by CLSI protocol based broth microdilution method; type: functional; method in brief: as §3
[9] = test system: Candida albicans; assay: Antifungal activity against fluconazole susceptible Candida albicans 0072gr in presence of fluconazole by CLSI protocol based broth microdilution method; type: functional
[10] = test system: Candida albicans; assay: Antifungal activity against fluconazole susceptible Candida albicans 004B1 by CLSI protocol based broth microdilution method; type: functional; method in brief: as §3
[11] = test system: Candida albicans; assay: Inhibition of ABC efflux pumps in fluconazole resistant Candida albicans 167-1 assessed as reduction in energy-dependent rhodamine 6G efflux in presence of 0.1 M glucose after 25 mins […] relative to control
[12] = test system: Candida albicans; assay: Inhibition of ergosterol biosynthesis in fluconazole resistant Candida albicans A171 at 0.5 to 1 times MIC relative to control; type: functional
Method in brief: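 Total sterols quantified by alcoholic KOH extraction in cells grown in 50 ml TSB with compounds at MIC and ½ MIC; untreated and 8 μg mL–1 fluconazole controls. Spectral scan; ergosterol content from A281.5 and A230 absorbances, dilution factor and pellet weight, correcting for 24(28) DHE.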

[13] = test system: Candida albicans; assay: Antifungal activity against fluconazole susceptible Candida albicans 002B1 by CLSI protocol based broth microdilution method; type: functional; method in brief: as §3
[14] = test system: Candida albicans; assay: Antifungal activity against fluconazole susceptible Candida albicans 004gr in presence of fluconazole by CLSI protocol based broth microdilution method; type: functional
[15] = test system: Candida albicans; assay: Antifungal activity against fluconazole susceptible Candida albicans 004gr by CLSI protocol based broth microdilution method; type: functional; method in brief: as §3
[16] = test system: Candida albicans; assay: Inhibition of ABC efflux pumps in fluconazole susceptible Candida albicans 0079gr assessed as reduction in energy-dependent rhodamine 6G efflux in presence of 0.1 M glucose after 25 mins by fluorescence assay relative to control
Method in brief: (§4)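 Cells grown in TSB at 37 °C for 8 h, washed, resuspended in glucose-free PBS at 1 × 10^8 cells. De-energized 45 min with 5 mM deoxyglucose plus 5 mM dinitrophenol. […] Washed, sampled 5–25 min, then 0.1 M glucose added. Absorbance 527 nm, R6G from standard curve.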

[17] = test system: Candida albicans; assay: Inhibition of ABC efflux pumps in fluconazole susceptible Candida albicans 002B1 assessed as reduction in energy-dependent rhodamine 6G efflux in presence of 0.1 M glucose after 25 mins […] relative to control
[18] = test system: Candida albicans; assay: Antifungal activity against fluconazole susceptible Candida albicans 0079gr in presence of fluconazole by CLSI protocol based broth microdilution method; type: functional
[19] = test system: Candida albicans; assay: Inhibition of ABC efflux pumps in fluconazole resistant Candida albicans A171 assessed as reduction in energy-dependent rhodamine 6G efflux in presence of 0.1 M glucose after 25 mins by fluorescence assay relative to control; method in brief: as §4
[20] = test system: Candida albicans; assay: Antifungal activity against Candida albicans ATCC 90028 in presence of fluconazole by CLSI protocol based broth microdilution method; type: functional
[21] = test system: Candida albicans; assay: Antifungal activity against fluconazole susceptible Candida albicans 002B1 in presence of fluconazole by CLSI protocol based broth microdilution method; type: functional
[22] = test system: Candida albicans; assay: Inhibition of ABC efflux pumps in fluconazole susceptible Candida albicans 0072gr assessed as reduction in energy-dependent rhodamine 6G efflux in presence of 0.1 M glucose after 25 mins […] relative to control
[23] = test system: Candida albicans; assay: Antifungal activity against fluconazole resistant Candida albicans A171 by CLSI protocol based broth microdilution method; type: functional; method in brief: as §1
[24] = test system: Candida albicans; assay: Inhibition of ABC efflux pumps in fluconazole susceptible Candida albicans 004B1 assessed as reduction in energy-dependent rhodamine 6G efflux in presence of 0.1 M glucose after 25 mins by fluorescence assay relative to control; method in brief: as §4
[25] = test system: Candida albicans; assay: Antifungal activity against fluconazole resistant Candida albicans A171 in presence of fluconazole by CLSI protocol based broth microdilution method; type: functional; method in brief: as §2
[26] = test system: Candida albicans; assay: Inhibition of ergosterol biosynthesis in fluconazole susceptible Candida albicans ATCC 90028 at 0.5 to 1 times MIC relative to control; type: functional
Method in brief: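 ATCC90028 grown in 50 ml TSB with MIC and ½ MIC of compound; untreated and 8 μg mL–1 fluconazole controls. Sterols extracted by alcoholic KOH method and spectrophotometrically scanned; ergosterol % calculated from A281.5 and A230 (E values 290 and 518) with dilution factor, per pellet weight.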

[27] = test system: Candida albicans; assay: Inhibition of ABC efflux pumps in fluconazole susceptible Candida albicans 004gr assessed as reduction in energy-dependent rhodamine 6G efflux in presence of 0.1 M glucose after 25 mins by fluorescence assay relative to control; method in brief: as §4
[28] = test system: Candida albicans; assay: Antifungal activity against fluconazole susceptible Candida albicans 0079gr by CLSI protocol based broth microdilution method; type: functional; method in brief: as §3
[29] = test system: Candida albicans; assay: Inhibition of ABC efflux pumps in fluconazole resistant Candida albicans 167-2 assessed as reduction in energy-dependent rhodamine 6G efflux in presence of 0.1 M glucose after 25 mins […] relative to control
[30] = test system: Candida albicans; assay: Antifungal activity against fluconazole susceptible Candida albicans 004B1 in presence of fluconazole by CLSI protocol based broth microdilution method; type: functional
[31] = test system: Candida albicans; assay: Antifungal activity against fluconazole resistant Candida albicans 167-2 in presence of fluconazole by CLSI protocol based broth microdilution method; type: functional; method in brief: as §2

O=C1NC(c2ccccc2)=CC(c2ccccc2)N1 (configuration not stated)
MIC [1]: 8 to 16 µg/mL (≈ 32 to 63.9 µM)
fractional inhibitory concentration index (FICI) [2]: 0.129 - 0.27
MIC [3]: 8 to 16 µg/mL (≈ 32 to 63.9 µM)
inhibition [4]: < 20%
MIC [5]: 1 to 8 µg/mL (≈ 4 to 32 µM)
fractional inhibitory concentration index (FICI) [6]: 0.31 - 1.5
MIC [7]: 1 to 8 µg/mL (≈ 4 to 32 µM)
MIC [8]: 1 to 8 µg/mL (≈ 4 to 32 µM)
fractional inhibitory concentration index (FICI) [9]: 0.31 - 1.5
MIC [10]: 1 to 8 µg/mL (≈ 4 to 32 µM)
inhibition [11]: < 20%
inhibition (INH) [12]: 49 - 94%
MIC [13]: 1 to 8 µg/mL (≈ 4 to 32 µM)
fractional inhibitory concentration index (FICI) [14]: 0.31 - 1.5
MIC [15]: 1 to 8 µg/mL (≈ 4 to 32 µM)
inhibition [16]: < 20%
inhibition [17]: < 20%
fractional inhibitory concentration index (FICI) [18]: 0.31 - 1.5
inhibition [19]: < 20%
fractional inhibitory concentration index (FICI) [20]: 0.31 - 1.5
fractional inhibitory concentration index (FICI) [21]: 0.31 - 1.5
inhibition [22]: < 20%
MIC [23]: 8 to 16 µg/mL (≈ 32 to 63.9 µM)
inhibition [24]: < 20%
fractional inhibitory concentration index (FICI) [25]: 0.129 - 0.27
inhibition (INH) [26]: 66 - 99%
inhibition [27]: < 20%
MIC [28]: 1 to 8 µg/mL (≈ 4 to 32 µM)
inhibition [29]: < 20%
fractional inhibitory concentration index (FICI) [30]: 0.31 - 1.5
fractional inhibitory concentration index (FICI) [31]: 0.129 - 0.27

c1ccc(C2=NOC(c3ccccc3)C2)cc1 (configuration not stated)
MIC [1]: 16 to 31 µg/mL (≈ 71.7 to 139 µM)
fractional inhibitory concentration index (FICI) [2]: 0.531 - 0.56
MIC [3]: 16 to 31 µg/mL (≈ 71.7 to 139 µM)
inhibition [4]: < 20%
MIC [5]: 4 to 31 µg/mL (≈ 17.9 to 139 µM)
fractional inhibitory concentration index (FICI) [6]: 0.75 - 2
MIC [7]: 4 to 31 µg/mL (≈ 17.9 to 139 µM)
MIC [8]: 4 to 31 µg/mL (≈ 17.9 to 139 µM)
fractional inhibitory concentration index (FICI) [9]: 0.75 - 2
MIC [10]: 4 to 31 µg/mL (≈ 17.9 to 139 µM)
inhibition [11]: < 20%
inhibition (INH) [12]: 49 - 94%
MIC [13]: 4 to 31 µg/mL (≈ 17.9 to 139 µM)
fractional inhibitory concentration index (FICI) [14]: 0.75 - 2
MIC [15]: 4 to 31 µg/mL (≈ 17.9 to 139 µM)
inhibition [16]: < 20%
inhibition [17]: < 20%
fractional inhibitory concentration index (FICI) [18]: 0.75 - 2
inhibition [19]: < 20%
fractional inhibitory concentration index (FICI) [20]: 0.75 - 2
fractional inhibitory concentration index (FICI) [21]: 0.75 - 2
inhibition [22]: < 20%
MIC [23]: 16 to 31 µg/mL (≈ 71.7 to 139 µM)
inhibition [24]: < 20%
fractional inhibitory concentration index (FICI) [25]: 0.531 - 0.56
inhibition (INH) [26]: 66 - 99%
inhibition [27]: < 20%
MIC [28]: 4 to 31 µg/mL (≈ 17.9 to 139 µM)
inhibition [29]: < 20%
fractional inhibitory concentration index (FICI) [30]: 0.75 - 2
fractional inhibitory concentration index (FICI) [31]: 0.531 - 0.56

Reference: ChEMBL document CHEMBL4257459, “Synergistic antifungal effect of cyclized chalcone derivatives and fluconazole against Candida albicans” (2017)
